# This is a sample that favours compounds with a hit; in the whole collection about 2.5% have one here.
# SMARCA2 act: increases SMARCA2 function in MMTV reporter cells. AID 652017. activation, % at 9.1 µM. MG213 cells, MMTV-luciferase reporter, dexamethasone, overnight. actives 1% (n = 370,000); in the data active = activation above about 7.8%;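 note: 0% = vehicle wells and 100% = reference activator wells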
# Vif inh: HIV Vif inhibition; HEK293T cells, Vif self-association by quenched fluorescence, imaging, 24 h; inhibition, % at 7.49 µM; actives 0.35% (n = 340,000); AID 602346; in the data active = inhibition above about 50%, passing the limit was not always enough; inconclusive = no clear call, values can overlap the other calls; inactive = below about 31%
# SR-BI DiI inh: mouse SR-BI HDL lipid transfer inhibition | Q61009 | ldlA[mSR-BI] CHO cells, DiI-HDL uptake fluorescence, 3 h | inhibition, % at 12.5 µM | actives 0.96% (n = 320,000) | AID 488896;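 active = mean replicate inhibition of at least 70% and a set share of replicates each scoring 70 or more; inconclusive = meets just one of the two criteria; inactive = fails both criteria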;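 note: 0% = median of neutral control wells and 100% = median of positive control wells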
# Target sequence (Q61009 whole entry, looked up): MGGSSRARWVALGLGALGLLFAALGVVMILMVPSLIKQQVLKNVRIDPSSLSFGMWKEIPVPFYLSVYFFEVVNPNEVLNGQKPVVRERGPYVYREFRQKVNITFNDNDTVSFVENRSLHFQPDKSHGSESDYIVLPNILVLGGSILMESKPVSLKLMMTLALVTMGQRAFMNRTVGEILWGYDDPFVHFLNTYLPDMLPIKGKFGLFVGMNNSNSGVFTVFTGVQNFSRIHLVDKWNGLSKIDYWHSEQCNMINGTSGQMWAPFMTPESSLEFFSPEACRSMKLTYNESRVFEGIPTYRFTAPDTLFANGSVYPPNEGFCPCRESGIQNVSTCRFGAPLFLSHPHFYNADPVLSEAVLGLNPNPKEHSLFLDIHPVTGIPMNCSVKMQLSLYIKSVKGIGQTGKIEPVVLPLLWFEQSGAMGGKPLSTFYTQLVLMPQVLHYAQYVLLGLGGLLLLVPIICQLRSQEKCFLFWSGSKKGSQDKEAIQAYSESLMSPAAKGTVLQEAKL
# TAG inh: triacylglycerol accumulation inhibition; inhibition, % at 12.5 µM; H9c2 cells, Nile Red lipid (TAG) fluorescence; cells loaded with 200 µM oleic acid; actives 0.66% (n = 230,000); AID 651582;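 active = pattern-corrected inhibition of lipid staining of at least 50% with the nuclear-stain viability signal not falling by more than 50%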;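 note: 0% = DMSO wells and 100% = triacsin C control wells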
# SR-BI DiI-HDL act: enhances SR-BI lipid uptake from DiI-HDL. activation, % at 12.5 µM. actives 0.096% (n = 320,000). CHO ldlA[mSR-BI] cells, DiI-HDL uptake fluorescence, 3 h; 100 = double the neutral-control signal;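 active = mean replicate activation of at least 60% and every replicate at or above 60%; inconclusive = mean or all-replicate condition met, but not both; inactive = mean below 60% and not all replicates reaching 60%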;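 note: 0% = median plate neutral-control signal and 100% = twice that signal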
#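 System: CHO ldlA[mSR-BI] cells / Medium: HEPES-buffered (25 mM, pH 7.4) F12 plus 0.5% BSA / Probe or stimulus: labelled HDL, 10 µg/mL / Doses: single compound concentration, delivered by pin transfer / Schedule: 3 h, 37 °C / Measured by: DiI fluorescence, bottom read / Measure: cell-associated DiI fluorescence as measure of HDL uptake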
# The depositor's hits bear a star; ? = inconclusive; . = no result given.
SMILES,SMARCA2 act,Vif inh,SR-BI DiI inh,TAG inh,SR-BI DiI-HDL act
CCOc1ccc(-c2ccc(SCC)nn2)cc1,5,-6,18,6,-18
COC(=O)[C@]12C[C@H](CC(=O)NCCCN3CCCC3=O)C(=O)N(Cc3cccc4ccccc34)C1=C[C@H](C(C)C)O[C@@H]2C1CC1,-1,.,.,.,.
Cc1nc(N/N=C/c2ccc(O)cc2)c2cnn(-c3ccccc3)c2n1,-4,-14,75*,35,-75
Cc1nc(N2CCC(C)CC2)c2nnn(Cc3ccccc3)c2n1,0,-13,81*,-7,-81
Cc1ccccc1-c1cccc2c3c([nH]c12)[C@@H]1C[C@H]2[C@@H](C(=O)N1CC3)[C@H](C)ON2C,-1,.,.,.,.
CCn1c(C)c(C)c2cc(C(=O)NCCCN3CCCCCC3)ccc21,-1,7,57,.,-57
Cc1ccc(NC(=O)CN2C(=O)N/C(=C/c3ccc(N4CCOCC4)cc3)C2=O)cc1,0,-2,5,.,-5
O=C(CCSCCC(=O)NN=Cc1ccc(F)cc1)NN=Cc1ccc(F)cc1,-4,9,82*,-8,-82
Cc1ccc(S(C)(=O)=O)cc1C(=O)Nc1cccc(S(=O)(=O)N2CCCCCC2)c1,-2,3,80*,5,-80
COCc1cc(N2CCN(C(=O)OC(C)(C)C)C[C@H]2C)ccc1N1CCS(=O)(=O)CC1,-2,.,.,.,.
CC(NS(=O)(=O)c1ccc(OCC(=O)NCc2cccnc2)cc1)c1ccccc1 (stereo unspecified),-1,-5,.,.,.
CN1N=C(c2ccc(Cl)cc2)CC(c2ccc(Cl)cc2)C1=O (stereo unspecified),0,-1,24,15,-24
Cc1[nH]c2ccccc2c1/C=N/NC(N)=S,-2,-15,86*,-16,-86
Cc1ccc(-c2cc(C(=O)N/N=C/c3c[nH]c4ccccc34)n[nH]2)o1,2,-2,16,.,-16
Cc1[nH]n(-c2ccccc2)c(=O)c1/C=N/NC(=O)c1ccccc1F,2,-1,106*,.,-106
N#Cc1ccc(S(=O)(=O)N2CCCc3nc(-c4ccc(F)cc4)ccc32)cc1,-2,.,.,.,.
Cc1ccc2cc(C#N)c(SCC(=O)NNC(=O)Cc3ccccc3)nc2c1,0,-3,7,.,-7
O=C(N/N=C/c1cc2c(cc1Cl)OCO2)c1cccc(Br)c1,-2,-10,81*,.,-81
N#CCSc1nc2ccccc2c(=O)n1CCCC(=O)NCc1ccco1,0,2,-10,6,10
COc1ccc(OC)c(Nc2cc(C)c3ccccc3n2)c1,-2,-1,40,1,-40
CC1=C(C)/C(=N\OS(=O)(=O)c2ccc(C)cc2)C=CC1=O,-11,22,91*,75,-91
CCN(CCOC(=O)Nc1ccc(Cl)cc1)C(=O)Nc1ccc(Cl)cc1,-2,.,.,.,.
O=C(Nc1ccccc1[N+](=O)[O-])NC1CCCCN(Cc2cccc(Cl)c2)C1=O (stereo unspecified),-4,.,.,.,.
CCCOc1ccc(Br)cc1/C=N/NC(=O)c1cc(OC)c(OC)c(OC)c1,-2,-1,76*,.,-76
CC(C)n1c(CNC(=O)c2ccccc2F)nnc1SCC(=O)NC1CCCCC1,-1,53*,-8,-4,8
SMILES,SMARCA2 act,Vif inh,SR-BI DiI inh,TAG inh,SR-BI DiI-HDL act
COc1ccc(-c2cc(C(=O)NCC3CCCO3)c3cc(C)ccc3n2)cc1 (stereo unspecified),3,-19,72*,2,-72
N#Cc1sc2nc(-c3cccs3)cc(-c3ccc(F)cc3)c2c1N,3,-13,82*,.,-82
c1ccc(CCN2CCN=C2Nc2ccccc2)cc1,0,-3,1,3,-1
CC[C@H](C)[C@H]1CNC(=O)C(=O)N1CC1CCN(CC(C)C)CC1,-3,.,.,.,.
C[C@H]1CN([C@@H](C)CO)C(=O)CCCn2nncc2CO[C@@H]1CN(C)C(=O)Nc1ccccc1F,-1,.,.,.,.
O=C(NCc1ccccc1Cl)C1CCN(S(=O)(=O)c2ccc(N3CCCC3=O)cc2)CC1,1,3,114*,.,.
CCOC(=O)[C@]12CCCC=C1N(CCCOC)C(=O)[C@@H]2CC(=O)NCc1ccccc1,-3,.,.,.,.
CCOc1ccc(NC(=O)/C(C#N)=C/c2ccc(N3CCCC3)c(C)c2)cc1,0,?,96*,.,-96
CCOc1ccccc1N1CCN(c2nc3ccccc3nc2C(C#N)C(=O)OC)CC1 (stereo unspecified),2,3,75*,2,-75
CC1(C)CC(=O)C2=C(C1)Nc1ccccc1N(C(=O)C1CC1)C2c1ccco1 (stereo unspecified),-1,52*,-28,.,28
CCn1c(COc2ccccc2)nnc1SCC(=O)c1cccc([N+](=O)[O-])c1,-2,3,27,.,-27
Fc1ccc(CCN2CCN=C2Nc2ccccc2)cc1,-1,3,-68,-1,68*
CCOc1ccccc1C(=O)Nc1cc(OC)ccc1OC,0,-3,79*,.,-79
Cc1cc(NC(=O)CSc2n[nH]c(-c3ccccc3Br)n2)no1,-3,23,-28,6,28
COC(=O)[C@]12C[C@H](CC(=O)N3CCSCC3)C(=O)N(CCc3ccc(OC)c(OC)c3)C1=C[C@H](C(C)C)O[C@@H]2C1CC1,-3,.,.,.,.
O=C1C=C(c2ccc(F)cc2OCc2ccccc2)C[C@@H](c2ccc(F)cc2)C1,2,1,75*,-49,-75
CN(Cc1ccccc1)C(=O)OCc1cn(Cc2cccc(C(F)(F)F)c2)nn1,-1,.,.,.,.
COc1cc(/C=C/C(=O)O)ccc1S(=O)(=O)N1CCCc2ccccc21,0,96*,-21,15,21
O=c1c(Cl)c(Cl)cnn1Cc1nnc(-c2ccc(Cl)cc2)o1,-12,6,33,61*,-33
Cc1ccc(S(=O)(=O)N2CCN(C(=O)N(c3ccccc3)c3ccccc3)CC2)cc1,-1,-8,-3,.,3
CCC(=O)Nc1nc2nc(-c3ccccc3)cc(-c3ccccc3)n2n1,4,4,26,41,-26
Cc1nnc(N/N=C\c2ccc(-c3ccccc3[N+](=O)[O-])o2)n1N,-2,-2,-21,.,21
CCOC(=O)C1=C(c2ccccc2)NC(=S)NC1C (stereo unspecified),-7,.,72*,-3,-72
O=C(CN1CCOCC1)OCCCC1CCCCC1,-2,54*,-4,0,4
Cc1ccc(-c2nc(C#N)c(NCC3CCCO3)o2)cc1 (stereo unspecified),2,-9,26,6,-26
Cn1c(COc2ccccc2)nnc1SCC(=O)Nc1ccc(OCc2ccccc2)cc1,-5,.,.,.,.
COc1cccc(C(=O)NC(=S)Nc2ccccc2N2CCCC2)c1,-1,-3,85*,-23,-85
Cc1ccc(C(=O)Nc2cccc([N+](=O)[O-])c2)cc1S(=O)(=O)Nc1ccc(C(=O)O)cc1,1,-8,6,2,-6

# Source: PubChem
